Experimental data published in article PMC4122542 (Journal of medicinal chemistry, 2008).

Legend:
RG2 cells [1] = test: In vitro cell uptake of radiolabeled nucleosides in non-transduced control cells; assay type: cell-based, Rat; conditions: 2 h incubation, % of total radioactivity per 10^6 cells, wild-type RG2 cells
RG2TK+ cells = test: In vitro cell uptake of radiolabeled nucleosides in HSV1-tk expressing cells; assay type: cell-based, Rat; conditions: 2 h incubation, % of total radioactivity per 10^6 cells
[2] = normal mice; cited from earlier work
RG2 cells [3] = test: MTT cytotoxicity assay in wild-type cells; assay type: cell-based, Rat
Method in brief: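 Non-transduced rat glioma RG2 cells were grown in DMEM with 10% FBS and 1% penicillin/streptomycin at 37 °C under 5% CO2, then seeded at 1.5 × 10^3 cells/well and incubated overnight. Test compound was applied at 0.001–1000 μmol/L in quadruplicate for 72 h at 37 °C. MTT (1 mg/mL) was added for 3 h, and formazan was dissolved in DMSO. A490 (650 nm reference) was blank-subtracted and growth expressed as % of untreated control.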

[4] = cited from earlier work

In the case of `O=c1[nH]c(=O)n([C@H]2C[C@H](O)[C@@H](CO)O2)cc1CCCCC[18F]` [[^18F]FPeDU], the “% Uptake per 10^6 Cells, RG2” value (RG2 cells [1]) is reported as 0.23 % per 10^6 cells.
With `O=c1[nH]c(=O)n([C@@H]2O[C@H](CO)[C@@H](O)[C@@H]2F)cc1[125I]` [[^125I]FIAU, 2′-fluoro-2′-deoxy-5-[^125I]iodo-1-β-D-arabinofuranosyluracil] the “% Uptake per 10^6 Cells, RG2TK+” value (RG2TK+ cells) was 29.4 % per 10^6 cells and the “% Uptake per 10^6 Cells, RG2” value (RG2 cells [1]) was 3.44 % per 10^6 cells.
In the case of `O=c1[nH]c(=O)n([C@@H]2O[C@H](CO)[C@@H](O)[C@@H]2F)cc1/C=C/[123I]` [[^123I]IVFAU], the Brain uptake [2] is listed as “very low brain uptake”.
For `O=c1[nH]c(=O)n([C@@H]2O[C@H](CO)[C@@H](O)[C@H]2F)cc1/C=C/[123I]` [[^123I]IVFRU], the Brain uptake [2] is listed as “very low brain uptake”.
With `Nc1nc(O)c2ncn(COC(CO)CO)c2n1` [GCV, ganciclovir] the “Cytotoxicity to RG2 cells (in words)” value (RG2 cells [3]) was “not active against RG2 cells”.
For `O=c1[nH]c(=O)n([C@@H]2O[C@H](CO)[C@@H](O)[C@@H]2F)cc1CCCC[18F]` [[^18F]FFBuAU], the “% Uptake per 10^6 Cells, RG2” value (RG2 cells [1]) was 0.66 % per 10^6 cells.
In the case of `O=c1[nH]c(=O)n([C@H]2C[C@H](O)[C@@H](CO)O2)cc1CCC[18F]` [[^18F]FPrDU], the “% Uptake per 10^6 Cells, RG2TK+” value (RG2TK+ cells) is reported as 8.4 % per 10^6 cells.
For `O=c1[nH]c(=O)n([C@@H]2O[C@H](CO)[C@@H](O)[C@@H]2F)cc1I` [FIAU], the “Cytotoxicity to RG2 cells (in words)” value (RG2 cells [3]) is listed as “moderately toxic to RG2 cells” and the “Diffusion across the intact BBB” value [4] is listed as “does not diffuse across the intact BBB”.
